# pIC50, pKi: −log10 of the molar value.
# Assays:
# [1] = target: T1, Melanin-concentrating hormone receptor 1 (Homo sapiens, UniProt Q99705); experiment: Antagonist activity at MCH1R; type: functional
# In short: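 MCH-1 receptor-expressing CHO cells seeded 24 h before (5000 cells/well), loaded with calcium assay kit containing 10 mM probenicide for 90 min at 37 °C, 5% CO2. Serial dilutions of compound added, 20 min at room temperature in the dark, then submaximal MCH challenge; intracellular calcium change recorded on FLIPR III.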
# [2] = target: T1, Melanin-concentrating hormone receptor 1; experiment: Antagonist activity at MCH1R by [35S]GTPgammaS binding assay; type: functional
# [3] = target: T1, Melanin-concentrating hormone receptor 1
# T1 sequence (Q99705 whole entry): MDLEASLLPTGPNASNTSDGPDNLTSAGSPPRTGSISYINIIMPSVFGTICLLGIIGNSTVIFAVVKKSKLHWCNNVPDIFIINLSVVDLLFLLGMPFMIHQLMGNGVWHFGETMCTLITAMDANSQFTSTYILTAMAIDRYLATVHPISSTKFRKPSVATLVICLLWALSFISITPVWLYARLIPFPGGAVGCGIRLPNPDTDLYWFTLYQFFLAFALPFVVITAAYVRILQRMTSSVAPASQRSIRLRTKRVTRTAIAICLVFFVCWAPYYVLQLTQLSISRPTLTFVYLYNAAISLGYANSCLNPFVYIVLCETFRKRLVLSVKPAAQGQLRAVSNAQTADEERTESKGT
compound,measurement,setting,value
C(=C\c1ccc(-c2nnc(CSCCOc3ccccc3)o2)cc1)/CN1CCCC1,Activity,[1],1.9 nM
Cn1cc(CCN2CCCC2)c2ccc(-n3ccc4nc(-c5ccc(Cl)cc5)sc4c3=O)cc21,pKi,[1],8.50
CN(C)CC1CCc2cc(NC(=O)c3ccc(-c4ccc(F)cc4)cc3)ccc2C1 (centres undefined),pIC50,[2],7.72
COc1cc(-n2ccnc(OCCc3ccccc3)c2=O)ccc1OCCN1CCCC1,pIC50,[3],7.08
COc1cc(-n2ccnc(CCCc3ccccc3)c2=O)ccc1OCCN1CCCC1,pIC50,[3],6.98
CC(C)N(C)c1nc2cc(-c3noc(COCc4ccc(Cl)cc4)n3)ccc2[nH]1,pIC50,[1],8.15
O=c1cc(/C=C/c2ccccc2)ccn1-c1ccc(OCCN2CCCC2)cc1,Activity,[1],1.5 nM
COc1cc(-c2cnc3[nH]c(-c4ccc(Cl)cc4)cn3c2=O)ccc1OCCN1CCCC1,pKi,[1],7.11
CCN(CC)Cc1ccc2c(c1)CCC(N1CCN(CCc3ccc(F)cc3)CC1=O)C2 (centres undefined),pKi,[1],8.52
COc1cc(-n2ccnc(NCCc3ccccc3)c2=O)ccc1OCCN1CCCC1,pIC50,[3],7.34
COc1cc(-n2cnc3cc(-c4ccccc4)ccc3c2=O)ccc1OCCN1CCCC1,Activity,[1],2.1 nM
COc1cc(-n2nnc3cc(-c4ccc(Cl)cc4)sc3c2=O)ccc1N1CC[C@@H](O)C1,pIC50,[1],< 5.30
CN(C)CCOc1ccc(-n2ccn(-c3ccc(Oc4ccccc4)cc3)c2=O)cc1,pIC50,[1],< 7.00
CN[C@@H]1CCN(c2ccc(-n3ccc4cc(-c5ccc(C(F)(F)F)cc5)sc4c3=O)cn2)C1,pKi,[1],8.48

# — ChEMBL document CHEMBL1153986, “Novel approach for chemotype hopping based on annotated databases of chemically feasible fragments and a prospective case study: new melanin concentrating hormone antagonists” (J Med Chem, 2009)
